ChEMBL document CHEMBL4321796, “Proteolysis Targeting Chimeras for the Selective Degradation of Mcl-1/Bcl-2 Derived from Nonselective Target Binding Ligands” (J Med Chem, 2019)
Activity calls are given as the source filed them. The calls are words filed in the database; no cut-off is given here.

Legend:
[1] = target: T1, Protein cereblon/Apoptosis regulator Bcl-2 (Homo sapiens, UniProt P10415+Q96SW2); assay: Induction of CRBN-mediated Bcl-2 degradation in human HeLa cells assessed as relative abundance at 0.1 uM after 12 hrs by Western blot analysis (reference value: 1); assay type: cell-based
[2] = target: T2, Protein cereblon/Induced myeloid leukemia cell differentiation protein Mcl-1 (Homo sapiens, UniProt Q07820+Q96SW2); assay: Induction of CRBN-mediated Mcl-1 degradation in human HeLa cells assessed as relative abundance at 0.3 uM after 12 hrs by Western blot analysis (reference value: 1); assay type: cell-based
Target sequence in this assay (Q07820 whole entry, looked up): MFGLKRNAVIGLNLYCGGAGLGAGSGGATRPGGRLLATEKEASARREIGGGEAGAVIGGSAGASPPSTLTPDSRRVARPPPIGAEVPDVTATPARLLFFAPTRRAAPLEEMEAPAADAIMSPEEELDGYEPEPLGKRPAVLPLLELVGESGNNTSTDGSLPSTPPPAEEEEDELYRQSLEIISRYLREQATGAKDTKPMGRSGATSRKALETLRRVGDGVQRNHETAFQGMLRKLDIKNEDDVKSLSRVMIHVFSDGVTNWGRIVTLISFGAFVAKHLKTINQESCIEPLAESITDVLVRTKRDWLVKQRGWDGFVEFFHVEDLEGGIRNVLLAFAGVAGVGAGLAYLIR
Target sequence in this assay (Q96SW2 whole entry, looked up): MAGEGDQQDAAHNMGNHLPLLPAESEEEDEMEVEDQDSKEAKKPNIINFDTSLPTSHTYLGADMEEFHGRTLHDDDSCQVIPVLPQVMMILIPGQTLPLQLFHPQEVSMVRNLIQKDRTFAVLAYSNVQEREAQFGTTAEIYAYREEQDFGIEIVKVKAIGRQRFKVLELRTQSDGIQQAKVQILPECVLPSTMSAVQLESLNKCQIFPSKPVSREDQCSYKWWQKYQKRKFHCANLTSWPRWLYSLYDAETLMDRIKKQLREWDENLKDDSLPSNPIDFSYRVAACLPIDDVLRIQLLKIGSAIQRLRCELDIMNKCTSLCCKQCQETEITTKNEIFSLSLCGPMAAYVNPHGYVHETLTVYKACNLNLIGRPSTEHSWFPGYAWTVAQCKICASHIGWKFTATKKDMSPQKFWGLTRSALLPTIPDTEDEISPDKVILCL

[3] = target: T2, Protein cereblon/Induced myeloid leukemia cell differentiation protein Mcl-1; assay: Induction of CRBN-mediated Mcl-1 degradation in human HeLa cells at 10 uM measured at 12 hrs by Western blot analysis relative to control; assay type: cell-based
Method in brief: (§1)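 HeLa cells in DMEM with 10% FBS, exposed to 10 µM compound over a 0–24 h time course. Mcl-1 and Bcl-2 detected by immunoblot (NP-40 lysis, BCA-equalized SDS-PAGE, PVDF, ECL) and quantified relative to DMSO control; mean ± s.d., n=3 independent samples.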
Target sequence in this assay (Q07820 whole entry, looked up): as the sequence (Q07820 whole entry, looked up) above
Target sequence in this assay (Q96SW2 whole entry, looked up): as the sequence (Q96SW2 whole entry, looked up) above

[4] = target: T1, Protein cereblon/Apoptosis regulator Bcl-2; assay: Induction of CRBN-mediated Bcl-2 degradation in human HeLa cells assessed as relative abundance at 10 uM after 12 hrs by Western blot analysis (reference value: 1); assay type: cell-based
[5] = target: T2, Protein cereblon/Induced myeloid leukemia cell differentiation protein Mcl-1; assay: Induction of CRBN-mediated Mcl-1 degradation in human HeLa cells at 10 uM pretreated with Bcl-2 inhibitor Nap-1 followed by compound addition by Western blot analysis; assay type: cell-based
Target sequence in this assay (Q07820 whole entry, looked up): as the sequence (Q07820 whole entry, looked up) above
Target sequence in this assay (Q96SW2 whole entry, looked up): as the sequence (Q96SW2 whole entry, looked up) above

[6] = target: T2, Protein cereblon/Induced myeloid leukemia cell differentiation protein Mcl-1; assay: Protac activity at CRBN/Mcl-1 in human HeLa cell lysates assessed as ternary complex formation by Western blot analysis based pull-down assay; assay type: subcellular; details: Lysate
Method in brief: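 HeLa lysate (25×10^6 cells, 1% Triton X-100 IP buffer), 1 mg total protein, incubated overnight with 1 µg CRBN antibody across a compound concentration gradient. Capture on protein A+G agarose, three Triton washes, boiled in loading buffer. Mcl-1, Bcl-2 and CRBN detected by immunoblotting. n=3 independent samples.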
Target sequence in this assay (Q07820 whole entry, looked up): as the sequence (Q07820 whole entry, looked up) above
Target sequence in this assay (Q96SW2 whole entry, looked up): as the sequence (Q96SW2 whole entry, looked up) above

[7] = target: Induced myeloid leukemia cell differentiation protein Mcl-1 (Homo sapiens, UniProt Q07820); assay: Inhibition of biotinylated Bim peptide (81 to 106 residues) binding to His-tagged human Mcl-1 expressed in Escherichia coli BL21 (DE3) cells preincubated for 1 hr followed by biotinylated Bim peptide addition measured after 2 hrs by ELISA
Method in brief: (§2)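 Inhibitor serially diluted (100–0.1 µM) from 10 mM DMSO stock, preincubated 1 h with 200 nM His-tagged protein in PBS (final DMSO 4%), then added 2 h to streptavidin plates holding biotin-Bim (plated at 0.09 mg/mL). Incubations at 4 °C. Detection with HRP anti-His, TMB 30 min, H2SO4 stop, A450. IC50 averaged from three independent experiments, with SD.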

[8] = target: Apoptosis regulator Bcl-2 (Homo sapiens, UniProt P10415); assay: Inhibition of biotinylated Bim peptide (81 to 106 residues) binding to His-tagged human Bcl-2 expressed in Escherichia coli BL21 (DE3) cells preincubated for 1 hr followed by biotinylated Bim peptide addition measured after 2 hrs by ELISA; method in brief: as §2
[9] = target: T2, Protein cereblon/Induced myeloid leukemia cell differentiation protein Mcl-1; assay: Induction of CRBN-mediated Mcl-1 degradation in human HeLa cells assessed as Mcl-1 removal activity measured at 12 hrs by Western blot analysis; assay type: cell-based
Target sequence in this assay (Q07820 whole entry): as the sequence (Q07820 whole entry, looked up) above
Target sequence in this assay (Q96SW2 whole entry): as the sequence (Q96SW2 whole entry, looked up) above

[10] = target: T1, Protein cereblon/Apoptosis regulator Bcl-2; assay: Induction of CRBN-mediated Bcl-2 degradation in human HeLa cells assessed as relative abundance at 10 uM measured at 2 hrs by Western blot analysis (reference value: 1); assay type: cell-based; method in brief: as §1
[11] = target: T1, Protein cereblon/Apoptosis regulator Bcl-2; assay: Induction of CRBN-mediated Bcl-2 degradation in human HeLa cells assessed as relative abundance at 0.3 uM after 12 hrs by Western blot analysis (reference value: 1); assay type: cell-based
[12] = target: T2, Protein cereblon/Induced myeloid leukemia cell differentiation protein Mcl-1; assay: Induction of CRBN-mediated Mcl-1 degradation in human HeLa cells assessed as relative abundance at 10 uM measured at 2 hrs by Western blot analysis (reference value: 1); assay type: cell-based; method in brief: as §1
Target sequence in this assay (Q07820 whole entry, looked up): as the sequence (Q07820 whole entry, looked up) above
Target sequence in this assay (Q96SW2 whole entry, looked up): as the sequence (Q96SW2 whole entry, looked up) above

[13] = target: T2, Protein cereblon/Induced myeloid leukemia cell differentiation protein Mcl-1; assay: Induction of CRBN-mediated Mcl-1 degradation in human HeLa cells assessed as relative abundance at 0.1 uM after 12 hrs by Western blot analysis (reference value: 1); assay type: cell-based
Target sequence in this assay (Q07820 whole entry, looked up): as the sequence (Q07820 whole entry, looked up) above
Target sequence in this assay (Q96SW2 whole entry, looked up): as the sequence (Q96SW2 whole entry, looked up) above

[14] = target: T2, Protein cereblon/Induced myeloid leukemia cell differentiation protein Mcl-1; assay: Induction of CRBN-mediated Mcl-1 degradation in human HeLa cells assessed as relative abundance at 10 uM measured at 16 hrs by Western blot analysis (reference value: 1); assay type: cell-based; method in brief: as §1

T1 sequence (P10415 whole entry, looked up): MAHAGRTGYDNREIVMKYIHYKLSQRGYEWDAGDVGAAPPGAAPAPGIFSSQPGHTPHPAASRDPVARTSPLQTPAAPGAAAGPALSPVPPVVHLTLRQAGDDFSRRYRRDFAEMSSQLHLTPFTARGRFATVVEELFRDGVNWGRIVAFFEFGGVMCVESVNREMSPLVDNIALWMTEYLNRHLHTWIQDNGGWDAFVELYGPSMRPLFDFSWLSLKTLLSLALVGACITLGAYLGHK
T1 sequence (Q96SW2 whole entry, looked up): as the sequence (Q96SW2 whole entry, looked up) above
Sequence of Induced myeloid leukemia cell differentiation protein Mcl-1 (Q07820 whole entry, the tested form may be a part): as the sequence (Q07820 whole entry, looked up) above
Sequence of Apoptosis regulator Bcl-2 (P10415 whole entry, the tested form may be a part): as the sequence (P10415 whole entry, looked up) above

fold change (FC) [1]: 0.9
fold change (FC) [2]: 0.9
Activity [3]: 80%
fold change (FC) [4]: 0.8 to 1
Activity [5]: inactive
Activity [6]: Dose-dependent effect
IC50 [7]: 0.78 µM
IC50 [8]: 0.54 µM
DC50 [9]: 0.7 µM
fold change (FC) [10]: 1.1
fold change (FC) [11]: 1
fold change (FC) [12]: 1.1
fold change (FC) [13]: 1.1
fold change (FC) [14]: 0.4
SMILES: O=C(CCCCC(=O)NCCN1C(=O)c2cccc3c(Sc4ccc(Br)cc4)ccc(c23)C1=O)NCCCCCCNc1cccc2c1C(=O)N(C1CCC(=O)NC1=O)C2=O (centres undefined)
